Published values pooled from the literature.
Protocols differ between the studies behind these lines.
Target: Serine/threonine-protein kinase SIK2 (SIK2, Homo sapiens, UniProt Q9H0K1)

For `C[C@@H](c1ccc(-n2cnc3c(N)ncnc32)cc1)N1CCc2nn(C)c(Cc3ccccc3)c2C1=O`, the remaining binding was 73% (binding, competition with immobilised ligand; 0.1 µM).
For `CN(CCCC(F)(F)F)c1nccc(-c2cnn3ncccc23)n1`, the remaining binding was 99% (binding; 1 µM).
For `Cc1cnc(Nc2ccc(C(=O)N3CCC(N4CCCC4)CC3)cc2)nc1-c1cc2ccccc2s1`, the remaining binding was 16% (binding, competition with immobilised ligand; 1 µM).
`CNC(=O)c1ccc(Nc2ncc(C(F)(F)F)c(NCc3nccnc3N(C)S(C)(=O)=O)n2)cc1` has a remaining binding of 100% (cell-free assay, competition with immobilised ligand; 0.1 µM).
`CN(C)c1nccc(-c2cnn3ncccc23)n1` gave a remaining binding of 100% (binding; 1 µM).
The remaining binding of `CCN1CCN(Cc2ccc(C(=O)Nc3ccc(C)c(Oc4ccc5c(c4)CC(=O)N5)c3)cc2C(F)(F)F)CC1` is reported as 80% (binding, competition with immobilised ligand; 1 µM).
For `c1cncc(-c2cccc(Nc3nccc(NC4CCCCC4)n3)c2)c1`, the remaining binding was 73% (binding, competition with immobilised ligand; 10 µM).
`Nc1ncc2c(n1)-c1c([nH]c3ccc(C#CC4CC4)cc13)CCCC2` gave a remaining binding of 81% (binding, competition with immobilised ligand; 1 µM).
`COc1cnc(Nc2cccc(S(N)(=O)=O)c2)nc1N1CCN(c2ccccc2)CC1` has a remaining binding of 100% (binding, competition with immobilised ligand; 1 µM).
`CN(C)c1nccc(-c2cnc3ncccn23)n1` has a remaining binding of 100% (binding; 1 µM).
`CC(C)CC(=O)N1CCc2nc(-c3ccc(Br)cc3)nc(N(C)Cc3ccccc3)c2C1` has a remaining binding of 100% (cell-free assay, competition with immobilised ligand; 0.1 µM).
`N[C@H]1CCN(c2nccc(-c3cnn4ncccc34)n2)C1` has a remaining binding of 87% (binding; 1 µM).
For `O=S(=O)(NC1CCC(c2cc(F)ccc2F)(S(=O)(=O)c2ccc(Cl)cc2)CC1)C(F)(F)F` (stereo not shown), the remaining binding was 100% (cell-free assay, competition with immobilised ligand; 1 µM).
For `O=C(NCCCN1CCOCC1)c1ccc(Nc2ncc(Cl)c(-c3ccc(Cl)s3)n2)cc1`, the remaining binding was 37% (binding, competition with immobilised ligand; 1 µM).
`COCCOc1nc(-c2ccc(Cl)nc2)nc2c1CN(C(=O)c1ncn3ccccc13)CC2` gave a remaining binding of 100% (cell-free assay, competition with immobilised ligand; 0.1 µM).
`O=C(c1ccc(Nc2ncc(Cl)c(-c3ccc(Cl)s3)n2)cc1)N1CCC(N2CCCC2)CC1` gave a remaining binding of 21% (binding, competition with immobilised ligand; 1 µM).
`Cc1cnn2ncc(-c3ccnc(N(C)C)n3)c2c1` gave a remaining binding of 100% (binding; 1 µM).
With `c1ccc(N2CCN(Cc3nc4ccccc4[nH]3)CC2)nc1` the remaining binding was 100% (binding, competition with immobilised ligand; 1 µM).
`F[C@@H]1CCN(c2nccc(-c3cnn4ncccc34)n2)C1` gave a remaining binding of 100% (binding; 1 µM).
With `CCC(=N\O)/C(C)=C/c1ccc(F)cc1` the remaining binding was 100% (cell-free assay, competition with immobilised ligand; 1 µM).
`c1cnn2ncc(-c3ccnc(N4CCC45COC5)n3)c2c1` gave a remaining binding of 96% (binding; 1 µM).
With `O=C(Nc1c[nH]nc1C(=O)NC1CCNCC1)c1cc(F)cc(F)c1` the remaining binding was 100% (binding, competition with immobilised ligand; 1 µM).
